Laboratory results as given in ChEMBL document CHEMBL3045304, “Sesquiterpene lactones with potential use as natural herbicide models. 2. guaianolides” (2000).
The source made the active and inactive calls. No cut-off for these calls is given here.

These molecules were tested on Lepidium sativum (assay: Inhibition of hypocotyl length of Lepidium sativum at 0.1 mM or 1 mM after 4 days relative to untreated control).
In the case of C=C1CC[C@H]2[C@H](CO)C(=O)O[C@@H]2[C@@]2(O)C(=C)[C@H](O)C[C@@H]12, the “inhibition (INH)” value is reported as 20%.

These molecules were tested on Solanum lycopersicum (assay: Inhibition of germination of Solanum lycopersicum cv. Tres Cantos (tomato) at 0.1 mM or 1 mM after 5 days relative to untreated control).
Type: functional
Summary of the method: (§1)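 Lettuce and tomato seeds, 25 per dish on filter paper, received 5 mL test solution. Incubation was 5 days in the dark at 25 °C, with four replicates per concentration. Solutions were made at 10^-3 or 10^-4 M in 10 mM MES, diluted serially, and adjusted to pH 6.0. Parallel controls were run. Results are % difference from control.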
C=C1CC[C@H]2[C@H](CO)C(=O)O[C@@H]2[C@@]2(O)C(=C)[C@H](O)C[C@@H]12 was tested, and the inhibition was “inactive”.

What follows are molecules tested on Lactuca sativa (assay: Inhibition of root length of Lactuca sativa cv. Roman (lettuce) at 0.1 mM or 1 mM after 5 days relative to untreated control).
Type: functional
Summary of the method: as §1
In the case of C=C1CC[C@H]2[C@H](CO)C(=O)O[C@@H]2[C@@]2(O)C(=C)[C@H](O)C[C@@H]12, the “inhibition (INH)” value is reported as 20%.

Each molecule was assayed on Lepidium sativum (assay: Inhibition of root length of Lepidium sativum at 0.1 mM or 1 mM after 4 days relative to untreated control).
For C=C1CC[C@H]2[C@H](CO)C(=O)O[C@@H]2[C@@]2(O)C(=C)[C@H](O)C[C@@H]12, the “inhibition (INH)” value was >40%.

Each molecule was assayed on Triticum aestivum (assay: Inhibition of germination of Triticum aestivum cv. Cortex (wheat) at 0.1 mM or 1 mM after 5 days relative to untreated control).
Type: functional
Summary of the method: (§2)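 Wheat: 10 seeds per dish on filter paper with 5 mL test solution, 5 days in the dark at 25 °C, 10 replicates per concentration. Stock test solutions were 10^-3 or 10^-4 M in 10 mM MES, with lower levels made by dilution, all at pH 6.0. Parallel controls were run. Output is % difference from control.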
With C=C1CC[C@H]2[C@H](CO)C(=O)O[C@@H]2[C@@]2(O)C(=C)[C@H](O)C[C@@H]12 the “inhibition (INH)” value was <20%.

The molecules below were run on Allium cepa (assay: Inhibition of hypocotyl length of Allium cepa cv. Valenciana (onion) at 0.1 mM or 1 mM after 7 days relative to untreated control).
With C=C1CC[C@H]2[C@H](CO)C(=O)O[C@@H]2[C@@]2(O)C(=C)[C@H](O)C[C@@H]12 the inhibition was “inactive”.

These molecules were tested on Triticum aestivum (assay: Stimulation of root length of Triticum aestivum cv. Cortex (wheat) at 0.1 mM or 1 mM after 5 days relative to untreated control).
Type: functional
Summary of the method: as §2
For C=C1CC[C@H]2[C@H](CO)C(=O)O[C@@H]2[C@@]2(O)C(=C)[C@H](O)C[C@@H]12, the Activity was “inactive”.

The molecules below were run on Lepidium sativum (assay: Stimulation of root length of Lepidium sativum at 0.1 mM or 1 mM after 5 days relative to untreated control).
Type: functional
With C=C1CC[C@H]2[C@H](CO)C(=O)O[C@@H]2[C@@]2(O)C(=C)[C@H](O)C[C@@H]12 the Activity was >40%.

The molecules below were run on Triticum aestivum (assay: Stimulation of germination of Triticum aestivum cv. Cortex (wheat) at 0.1 mM or 1 mM after 5 days relative to untreated control).
Type: functional
Summary of the method: as §2
For C=C1CC[C@H]2[C@H](CO)C(=O)O[C@@H]2[C@@]2(O)C(=C)[C@H](O)C[C@@H]12, the Activity was <20%.

These molecules were tested on Lactuca sativa (assay: Inhibition of hypocotyl length of Lactuca sativa cv. Roman (lettuce) at 0.1 mM or 1 mM after 5 days relative to untreated control).
Type: functional
Summary of the method: as §1
In the case of C=C1CC[C@H]2[C@H](CO)C(=O)O[C@@H]2[C@@]2(O)C(=C)[C@H](O)C[C@@H]12, the “inhibition (INH)” value is reported as >40%.

Each molecule was assayed on Triticum aestivum (assay: Inhibition of root length of Triticum aestivum cv. Cortex (wheat) at 0.1 mM or 1 mM after 5 days relative to untreated control).
Type: functional
Summary of the method: as §2
For C=C1CC[C@H]2[C@H](CO)C(=O)O[C@@H]2[C@@]2(O)C(=C)[C@H](O)C[C@@H]12, the inhibition was “inactive”.

Each molecule was assayed on Allium cepa (assay: Inhibition of germination of Allium cepa cv. Valenciana (onion) at 0.1 mM or 1 mM after 5 days relative to untreated control).
Type: functional
In the case of C=C1CC[C@H]2[C@H](CO)C(=O)O[C@@H]2[C@@]2(O)C(=C)[C@H](O)C[C@@H]12, the inhibition is reported as “inactive”.

The molecules below were run on Allium cepa (assay: Inhibition of root length of Allium cepa cv. Valenciana (onion) at 0.1 mM or 1 mM after 5 days relative to untreated control).
Type: functional
With C=C1CC[C@H]2[C@H](CO)C(=O)O[C@@H]2[C@@]2(O)C(=C)[C@H](O)C[C@@H]12 the inhibition was “inactive”.

These molecules were tested on Lactuca sativa (assay: Stimulation of root length of Lactuca sativa cv. Roman (lettuce) at 0.1 mM or 1 mM after 5 days relative to untreated control).
Type: functional
Summary of the method: as §1
Work on C=C1CC[C@H]2[C@H](CO)C(=O)O[C@@H]2[C@@]2(O)C(=C)[C@H](O)C[C@@H]12 yielded an Activity of 20%.

What follows are molecules tested on Allium cepa (assay: Stimulation of hypocotyl length of Allium cepa cv. Valenciana (onion) at 0.1 mM or 1 mM after 7 days relative to untreated control).
For C=C1CC[C@H]2[C@H](CO)C(=O)O[C@@H]2[C@@]2(O)C(=C)[C@H](O)C[C@@H]12, the Activity was “inactive”.

What follows are molecules tested on Solanum lycopersicum (assay: Inhibition of root length of Solanum lycopersicum cv. Tres Cantos (tomato) at 0.1 mM or 1 mM after 5 days relative to untreated control).
Type: functional
Summary of the method: as §1
With C=C1CC[C@H]2[C@H](CO)C(=O)O[C@@H]2[C@@]2(O)C(=C)[C@H](O)C[C@@H]12 the inhibition was “inactive”.

Each molecule was assayed on Solanum lycopersicum (assay: Stimulation of germination of Solanum lycopersicum cv. Tres Cantos (tomato) at 0.1 mM or 1 mM after 5 days relative to untreated control).
Type: functional
Summary of the method: as §1
In the case of C=C1CC[C@H]2[C@H](CO)C(=O)O[C@@H]2[C@@]2(O)C(=C)[C@H](O)C[C@@H]12, the Activity is reported as “inactive”.

Each molecule was assayed on Lepidium sativum (assay: Stimulation of hypocotyl length of Lepidium sativum at 0.1 mM or 1 mM after 5 days relative to untreated control).
Type: functional
With C=C1CC[C@H]2[C@H](CO)C(=O)O[C@@H]2[C@@]2(O)C(=C)[C@H](O)C[C@@H]12 the Activity was 20%.

These molecules were tested on Triticum aestivum (assay: Stimulation of hypocotyl length of Triticum aestivum cv. Cortex (wheat) at 0.1 mM or 1 mM after 5 days relative to untreated control).
Type: functional
Summary of the method: as §2
For C=C1CC[C@H]2[C@H](CO)C(=O)O[C@@H]2[C@@]2(O)C(=C)[C@H](O)C[C@@H]12, the Activity was “inactive”.

Each molecule was assayed on Solanum lycopersicum (assay: Stimulation of root length of Solanum lycopersicum cv. Tres Cantos (tomato) at 0.1 mM or 1 mM after 5 days relative to untreated control).
Type: functional
Summary of the method: as §1
C=C1CC[C@H]2[C@H](CO)C(=O)O[C@@H]2[C@@]2(O)C(=C)[C@H](O)C[C@@H]12 was tested, and the Activity was “inactive”.

What follows are molecules tested on Lactuca sativa (assay: Inhibition of germination of Lactuca sativa cv. Roman (lettuce) at 0.1 mM or 1 mM after 5 days relative to untreated control).
Type: functional
Summary of the method: as §1
In the case of C=C1CC[C@H]2[C@H](CO)C(=O)O[C@@H]2[C@@]2(O)C(=C)[C@H](O)C[C@@H]12, the “inhibition (INH)” value is reported as 20%.

Each molecule was assayed on Lactuca sativa (assay: Stimulation of hypocotyl length of Lactuca sativa cv. Roman (lettuce) at 0.1 mM or 1 mM after 5 days relative to untreated control).
Type: functional
Summary of the method: as §1
C=C1CC[C@H]2[C@H](CO)C(=O)O[C@@H]2[C@@]2(O)C(=C)[C@H](O)C[C@@H]12 was tested, and the Activity was >40%.

These molecules were tested on Allium cepa (assay: Stimulation of root length of Allium cepa cv. Valenciana (onion) at 0.1 mM or 1 mM after 7 days relative to untreated control).
With C=C1CC[C@H]2[C@H](CO)C(=O)O[C@@H]2[C@@]2(O)C(=C)[C@H](O)C[C@@H]12 the Activity was “inactive”.

Each molecule was assayed on Lepidium sativum (assay: Inhibition of germination of Lepidium sativum at 0.1 mM or 1 mM after 4 days relative to untreated control).
With C=C1CC[C@H]2[C@H](CO)C(=O)O[C@@H]2[C@@]2(O)C(=C)[C@H](O)C[C@@H]12 the Activity was “inactive” and the inhibition was “inactive”.

What follows are molecules tested on Lactuca sativa (assay: Stimulation of germination of Lactuca sativa cv. Roman (lettuce) at 0.1 mM or 1 mM after 5 days relative to untreated control).
Type: functional
Summary of the method: as §1
Molecule C=C1CC[C@H]2[C@H](CO)C(=O)O[C@@H]2[C@@]2(O)C(=C)[C@H](O)C[C@@H]12 has an Activity of 20%.

Each molecule was assayed on Solanum lycopersicum (assay: Inhibition of hypocotyl length of Solanum lycopersicum cv. Tres Cantos (tomato) at 0.1 mM or 1 mM after 5 days relative to untreated control).
Type: functional
Summary of the method: as §1
For C=C1CC[C@H]2[C@H](CO)C(=O)O[C@@H]2[C@@]2(O)C(=C)[C@H](O)C[C@@H]12, the inhibition was “inactive”.

The molecules below were run on Triticum aestivum (assay: Inhibition of hypocotyl length of Triticum aestivum cv. Cortex (wheat) at 0.1 mM or 1 mM after 5 days relative to untreated control).
Type: functional
Summary of the method: as §2
C=C1CC[C@H]2[C@H](CO)C(=O)O[C@@H]2[C@@]2(O)C(=C)[C@H](O)C[C@@H]12 was tested, and the inhibition was “inactive”.

What follows are molecules tested on Solanum lycopersicum (assay: Stimulation of hypocotyl length of Solanum lycopersicum cv. Tres Cantos (tomato) at 0.1 mM or 1 mM after 5 days relative to untreated control).
Type: functional
Summary of the method: as §1
C=C1CC[C@H]2[C@H](CO)C(=O)O[C@@H]2[C@@]2(O)C(=C)[C@H](O)C[C@@H]12 was tested, and the Activity was “inactive”.

Each molecule was assayed on Allium cepa (assay: Stimulation of germination of Allium cepa cv. Valenciana (onion) at 0.1 mM or 1 mM after 5 days relative to untreated control).
Type: functional
In the case of C=C1CC[C@H]2[C@H](CO)C(=O)O[C@@H]2[C@@]2(O)C(=C)[C@H](O)C[C@@H]12, the Activity is reported as “inactive”.
